According to ChEMBL document CHEMBL1121430, “Bicyclic and tricyclic ergoline partial structures. Rigid 3-(2-aminoethyl)pyrroles and 3- and 4-(2-aminoethyl)pyrazoles as dopamine agonists” (1980):

Tests used:
Format in all cases: functional
[1] = system: Rattus norvegicus; assay: (§1) Tested for lowering of serum prolactin level in reserpinized rat after i.p. administration at dosage of 0.05 mg/kg; conditions: route intraperitoneal
[2] = system: Rattus norvegicus; assay: Percentage of lesioned rats exhibiting contralateral turning after intraperitoneal dosage of 1.0 mg/kg
How it was run: (§2)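 Rats with unilateral 6-hydroxydopamine nigrostriatal lesions dosed i.p.; contralateral rotation scored as % of rats turning and average turns during first 15 min after turning began; 6-10 rats per group. Method of Ungerstedt and Arbuthnot.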

[3] = system: Rattus norvegicus; assay: Tested for lowering of serum prolactin level in reserpinized rat after i.p. administration at dosage of 0.5 mg/kg; conditions: route intraperitoneal
[4] = system: Rattus norvegicus; assay: (§3) Control Serum prolactin level in reserpinized rat after i.p. administration at dosage of 0.05 mg/kg; conditions: route intraperitoneal
[5] = system: Rattus norvegicus; assay: Dopaminergic activity causing prolactin inhibition in reserpinized rat after i.p. administration at dosage of 0.5 mg/kg; conditions: ip, route intraperitoneal
[6] = system: Rattus norvegicus; assay: (§4) Dopaminergic activity causing prolactin inhibition in reserpinized rat after i.p. administration at dosage of 5.0 mg/kg; conditions: ip, route intraperitoneal
[7] = system: Rattus norvegicus; assay: (§5) Tested for average turns of rat / 1st 15 min at intraperitoneal dosage of 0.1 mg/kg; how it was run: as §2
[8] = system: Rattus norvegicus; assay: Average turns of rat / 1st 15 min at intraperitoneal dosage of 1.0 mg/kg
[9] = species: Rattus norvegicus; assay: animal or person; conditions: ip, route intraperitoneal
[10] = system: Rattus norvegicus; assay: (§6) Percentage of lesioned rats exhibiting contralateral turning after intraperitoneal dosage of 0.1 mg/kg; how it was run: as §2
[11] = system: Rattus norvegicus; assay: (§7) Control Serum prolactin level in reserpinized rat after i.p. administration at dosage of 0.5 mg/kg; conditions: route intraperitoneal
[12] = system: Rattus norvegicus; assay: Percentage of lesioned rats exhibiting contralateral turning after ip dosage of 1.0 mg/kg; conditions: route intraperitoneal
How it was run: (§8)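 Rats with unilateral 6-hydroxydopamine nigrostriatal lesions dosed intraperitoneally; contralateral rotation scored as percentage of rats turning and average turns counted over first 15 min after turning began; 6-10 rats per group.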

[13] = system: Rattus norvegicus; assay: as §5; how it was run: as §8; remark: listed apart in the source
[14] = system: Rattus norvegicus; assay: Tested for average turns of rat / 1st 15 min at intraperitoneal dosage of 1.0 mg/kg; how it was run: as §8
[15] = system: Rattus norvegicus; assay: as §6; how it was run: as §8; remark: listed apart in the source
[16] = system: Rattus norvegicus; assay: Percentage of lesioned rats exhibiting contralateral turning after ip dosage of 0.1 mg/kg; conditions: route intraperitoneal; how it was run: as §8
[17] = system: Rattus norvegicus; assay: Tested for average turns of rat / 1st 15 min at intraperitoneal dosage of 0.05 mg/kg; how it was run: as §8
[18] = system: Rattus norvegicus; assay: Percentage of lesioned rats exhibiting contralateral turning after ip dosage of 0.05 mg/kg; conditions: route intraperitoneal; how it was run: as §8
[19] = system: Rattus norvegicus; assay: as §7; conditions: route intraperitoneal; remark: listed apart in the source
How it was run: (§9)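 Reserpinized male rats, intraperitoneal dosing; serum prolactin of vehicle control group reported in ng/mL as mean ± standard error, 10 rats per group, for comparison with treated group.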

[20] = system: Rattus norvegicus; assay: (§10) Dopaminergic activity causing prolactin inhibition in reserpinized rat after i.p. administration at dosage of 0.05 mg/kg; conditions: ip, route intraperitoneal
How it was run: (§11)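 Serum prolactin measured in reserpinized male rats given drug intraperitoneally; control group serum level alongside treated level; percent inhibition derived from control versus treated means; mean ± standard error for 10 rats per group; significance level (p) reported versus control.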

[21] = system: Rattus norvegicus; assay: as §3; conditions: route intraperitoneal; remark: listed apart in the source
How it was run: (§12)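 Male rats pretreated with reserpine; drug given i.p. and serum prolactin measured (ng/mL) in controls and treated groups; % inhibition relative to control; mean ± SE for 10 rats per group; significance level p reported. Method of Clemens et al.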

[22] = system: Rattus norvegicus; assay: as §1; conditions: route intraperitoneal; how it was run: as §11; remark: listed apart in the source
[23] = system: Rattus norvegicus; assay: as §10; conditions: ip, route intraperitoneal; how it was run: as §12; remark: listed apart in the source
[24] = system: Rattus norvegicus; assay: Dopaminergic activity causing prolactin inhibition in reserpinized rat after i.p. administration at dosage of 0.0005 mg/kg; conditions: ip, route intraperitoneal; how it was run: as §11
[25] = system: Rattus norvegicus; assay: (§13) Dopaminergic activity causing prolactin inhibition in reserpinized rat after i.p. administration at dosage of 0.005 mg/kg; conditions: ip, route intraperitoneal; how it was run: as §11
[26] = system: Rattus norvegicus; assay: Tested for lowering of serum prolactin level in reserpinized rat after i.p. administration at dosage of 0.0005 mg/kg; conditions: route intraperitoneal; how it was run: as §11
[27] = system: Rattus norvegicus; assay: Control Serum prolactin level in reserpinized rat after i.p. administration at dosage of 0.0005 mg/kg; conditions: route intraperitoneal; how it was run: as §11
[28] = system: Rattus norvegicus; assay: Tested for lowering of serum prolactin level in reserpinized rat after i.p. administration at dosage of 0.005 mg/kg; conditions: route intraperitoneal; how it was run: as §11
[29] = system: Rattus norvegicus; assay: tested for average turns of rat / 1st 15 min at intraperitoneal dosage of 0.1 mg/kg; how it was run: as §8
[30] = system: Rattus norvegicus; assay: Tested for average turns of rat / 1st 15 min at intraperitoneal dosage of 0.02 mg/kg; how it was run: as §8
[31] = system: Rattus norvegicus; assay: Control Serum prolactin level in reserpinized rat after i.p. administration at dosage of 0.005 mg/kg; conditions: route intraperitoneal; how it was run: as §11
[32] = system: Rattus norvegicus; assay: Percentage of lesioned rats exhibiting contralateral turning after ip dosage of 0.02 mg/kg; conditions: route intraperitoneal; how it was run: as §8
[33] = system: Rattus norvegicus; assay: Percentage of lesioned rats exhibiting contralateral turning after intraperitoneal dosage of 0.05 mg/kg; how it was run: as §8
[34] = system: Rattus norvegicus; assay: as §13; conditions: ip, route intraperitoneal; how it was run: as §12; remark: listed apart in the source
[35] = system: Rattus norvegicus; assay: as §4; conditions: ip, route intraperitoneal; how it was run: as §11; remark: listed apart in the source
[36] = system: Rattus norvegicus; assay: Control Serum prolactin level in reserpinized rat after i.p. administration at dosage of 5 mg/kg; conditions: route intraperitoneal; how it was run: as §9

| Compound | Exhibiting turning [2] | Inhibition [4] | inhibition in vivo at 0.5 mg/kg [5] | inhibition in vivo at 5 mg/kg [6] | Average turns [8] | inhibition in vivo at 0.05 mg/kg [9] | Exhibiting turning [12] | Average turns [13] | also measured |
| --- | --- | --- | --- | --- | --- | --- | --- | --- | --- |
| CCCN(CCC)C1CCc2c[nH]cc2C1.O=C(O)/C=C\C(=O)O (stereo not drawn) | 40% | 59.8 ng/mL | 40% | 93% | 52 | 20% |  |  | Inhibition [1]: 47.6 ng/mL; Serum level [3]: 36.1 ng/mL; Average turns [7]: 0; Exhibiting turning [10]: 0%; Concentration [11]: 59.8 ng/mL |
| CN1CCC[C@@H]2Cc3n[nH]cc3CC21.Cl.Cl (stereo partly drawn) |  | 31.7 ng/mL | 42% | 84% | 0 | 2% | 0% |  | Inhibition [1]: 31.1 ng/mL; Serum level [3]: 18.5 ng/mL; Concentration [11]: 31.7 ng/mL |
| CN(C)C1Cc2cccc3[nH]cc(c23)C1.O=C(O)C(=O)O (stereo not drawn) | 75% | 36.4 ng/mL |  | 91% |  | 45% |  | 0 | Inhibition [1]: 19.9 ng/mL; Average turns [14]: 69; Exhibiting turning [15]: 0% |
| Cl.Cl.c1[nH]nc2c1CC1NCCC[C@@H]1C2 (stereo partly drawn) |  |  |  | 20% | 0 |  | 0% |  |  |
| CCN(CC)C1CCc2c[nH]cc2C1.O=C(O)/C=C\C(=O)O (stereo not drawn) | 0% |  |  | 23% | 0 |  |  |  |  |
| Cl.Cl.NC1CCc2n[nH]cc2C1 (stereo not drawn) | 0% |  |  | 14% | 0 |  |  |  |  |
| CCCN(CCC)C1CCc2c[nH]nc2C1 (stereo not drawn) | 100% |  |  |  | 114 | 31% |  |  | Average turns [7]: 0; Exhibiting turning [10]: 0% |
| CCCN1CCC[C@@H]2Cc3n[nH]cc3CC21.Cl.Cl (stereo partly drawn) |  |  | 76% | 91% | 85 | 61% | 100% | 67 | Exhibiting turning [16]: 75%; Average turns [17]: 6; Exhibiting turning [18]: 67% |
| CCCN(CCC)C1Cc2cccc3[nH]cc(c23)C1.O=C(O)C(=O)O (stereo not drawn) | 60% | 46.1 ng/mL | 59% | 95% |  | 0% |  |  | Inhibition [1]: 46.2 ng/mL; Serum level [3]: 18.9 ng/mL; Average turns [14]: 113; Control level [19]: 46.1 ng/mL; Average turns [7]: 73; Exhibiting turning [10]: 40% |
| C=CCN1CCC[C@@H]2Cc3n[nH]cc3CC21.Cl.Cl (stereo partly drawn) |  |  |  |  | 165 |  | 100% | 0 | Exhibiting turning [16]: 0%; inhibition in vivo at 0.05 mg/kg [20]: 31% |
| CCCN(CCC)C1CCc2n[nH]cc2C1.Cl.Cl (stereo not drawn) |  |  | 66% | 94% | 90 |  | 60% | 0 | Exhibiting turning [16]: 0%; Serum level [3]: 10.6 ng/mL; Control [21]: 31.2 ng/mL; Treatment [22]: 30.8 ng/mL; Concentration [11]: 31.2 ng/mL; inhibition in vivo at 0.05 mg/kg [23]: 1% |
| NC1CCc2c[nH]cc2C1 (stereo not drawn) | 0% |  |  | 24% | 0 |  |  |  |  |
| CCCN1CC(CSC)C[C@@H]2c3cccc4[nH]cc(c34)CC21.COS(=O)(=O)O (stereo partly drawn) |  |  |  |  | 93 | 95% | 100% |  | inhibition in vivo at 0.0005 mg/kg [24]: 59%; Exhibiting turning [16]: 83%; Average turns [17]: 60; Exhibiting turning [18]: 100%; inhibition in vivo at 0.005 mg/kg [25]: 91%; Inhibition [26]: 15.5 ng/mL; Inhibition [27]: 37.7 ng/mL; Inhibition [28]: 3.5 ng/mL; Average turns [29]: 81; Average turns [30]: 0; Inhibition [31]: 37.7 ng/mL; Exhibiting turning [32]: 0% |
| CCCN1CC(CO)C[C@@H]2Cc3c[nH]cc3CC21 (stereo partly drawn) | 100% |  |  |  | 109 | 17% |  | 8 | Exhibiting turning [15]: 67% |
| CN(C)C1CCc2n[nH]cc2C1.Cl.Cl (stereo not drawn) | 0% | 59.8 ng/mL |  | 69% | 0 | 32% |  |  | Inhibition [1]: 41 ng/mL |
| CN1CCC[C@@H]2Cc3c[nH]cc3CC21.O=C(O)/C=C\C(=O)O (stereo partly drawn) | 33% |  | 18% | 90% | 19 |  |  |  | Serum level [3]: 30.9 ng/mL; Concentration [11]: 37.7 ng/mL |
| CCCN1CCC[C@@H]2Cc3c[nH]cc3CC21.O=C(O)/C=C\C(=O)O (stereo partly drawn) | 100% | 49.5 ng/mL |  | 95% | 169 | 36% |  | 64 | Average turns [17]: 49; inhibition in vivo at 0.005 mg/kg [25]: 24%; Exhibiting turning [33]: 33%; Inhibition [28]: 37.6 ng/mL; Exhibiting turning [15]: 50%; Treatment [22]: 31.6 ng/mL; Inhibition [31]: 49.5 ng/mL |
| CCCN1CC(CSC)C[C@@H]2Cc3n[nH]cc3CC21.Cl.Cl (stereo partly drawn) |  |  |  |  | 81 | 89% | 100% | 65 | inhibition in vivo at 0.0005 mg/kg [24]: 30%; Exhibiting turning [16]: 50%; Average turns [17]: 80; Exhibiting turning [18]: 67%; Inhibition [26]: 31.5 ng/mL; Inhibition [27]: 44.9 ng/mL; Inhibition [28]: 19.3 ng/mL; Inhibition [31]: 44.9 ng/mL; inhibition in vivo at 0.005 mg/kg [34]: 57% |
| O=C(O)/C=C\C(=O)O.c1[nH]cc2c1CC1NCCC[C@@H]1C2 (stereo partly drawn) |  |  |  |  | 0 |  | 0% |  | inhibition in vivo at 5 mg/kg [35]: 26%; Inhibition [36]: 43.4 ng/mL |
